Compound activity from PubChem BioAssay.
In the library only some 3.7% were active in any assay of this set; here they are far more common.
Kir21 block: Kir2.1 (mouse) channel inhibition; P35561; HEK293-Kir2.1, FluxOR thallium flux fluorescence; stronger effect = lower value; B-score at 10 µM; 0.85% of 310,000 active; AID 1672;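 active means fluorescence ratio B-score at or below minus 3 SD of library scores, with starting-brightness B-score within 2 SD, cut at about -4.2 in these data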;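 further: channel flux triggered by added potassium and thallium sulfate stimulus; B-score of peak minus minimum fluorescence over baseline after thallium stimulus; more negative B-score means stronger Kir2.1 block with less thallium influx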
hERG rescue: shields human hERG channel from block by proarrhythmic agents; 0.51% of 310,000 active; CHO-hERG, FluxOR thallium flux, dofetilide IC70 present; activation (rescue from dofetilide block), less the hit threshold, % at 10 µM;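 active means activation above the mean of controls blocked by dofetilide plus 5 SD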;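 further: thallium influx through hERG after potassium depolarization seen as dye fluorescence rise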
KCNK3 block: human KCNK3 channel inhibition, primary screen; CHO-KCNK3 thallium flux, FluxOR fluorescence; stronger effect = lower value; AID 602410; B-score at 10 µM; 0.84% of 340,000 active; O14649;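 active means B-score under library mean minus 4 SD, starting fluorescence ratio at most library mean plus 5 SD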;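 further: more negative B-score means stronger inhibition of thallium flux through KCNK3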
Target sequence (O14649 whole entry, looked up): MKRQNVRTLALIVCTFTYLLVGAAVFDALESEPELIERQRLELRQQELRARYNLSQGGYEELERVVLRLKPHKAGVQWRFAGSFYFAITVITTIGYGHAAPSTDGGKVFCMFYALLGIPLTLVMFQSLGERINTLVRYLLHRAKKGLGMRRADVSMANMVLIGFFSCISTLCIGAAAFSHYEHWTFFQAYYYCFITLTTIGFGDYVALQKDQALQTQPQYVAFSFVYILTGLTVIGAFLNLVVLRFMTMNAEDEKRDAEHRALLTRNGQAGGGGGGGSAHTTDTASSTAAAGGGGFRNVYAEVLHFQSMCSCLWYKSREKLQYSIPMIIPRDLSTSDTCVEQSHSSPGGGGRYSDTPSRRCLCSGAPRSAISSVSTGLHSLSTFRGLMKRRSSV
KCNK9 inh: blocks the human KCNK9 two-pore domain potassium channel | HEK293 KCNK9, FluxOR thallium flux fluorescence; stronger effect = lower value | 1.2% of 310,000 active | B-score at 10 µM | AID 488922 | Q9NPC2;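 active means ratio B-score over 3 SD below the library mean, with starting fluorescence within 5 SD of its mean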;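 further: negative B-score means less thallium flux so channel inhibition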
Target sequence (Q9NPC2 whole entry, looked up, the tested form may be a part): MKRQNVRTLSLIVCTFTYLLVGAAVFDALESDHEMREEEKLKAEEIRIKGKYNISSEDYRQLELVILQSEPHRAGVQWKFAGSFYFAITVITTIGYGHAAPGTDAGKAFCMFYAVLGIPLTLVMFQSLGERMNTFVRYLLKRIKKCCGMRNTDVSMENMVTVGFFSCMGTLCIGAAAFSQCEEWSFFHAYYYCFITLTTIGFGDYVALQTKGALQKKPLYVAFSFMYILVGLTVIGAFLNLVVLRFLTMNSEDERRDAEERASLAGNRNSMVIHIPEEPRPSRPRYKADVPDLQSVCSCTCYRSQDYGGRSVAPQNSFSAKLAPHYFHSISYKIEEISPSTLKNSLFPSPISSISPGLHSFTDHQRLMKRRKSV
KCNQ1 inh: inhibitors of human KCNQ1 potassium channel | P51787 | B-score at 10 µM | 1.3% of 310,000 active | CHO-K1 KCNQ1, FluxOR thallium flux fluorescence; stronger effect = higher value;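 active means compounds whose thallium flux B-score, printed positive for inhibition, exceeds three library SD while starting fluorescence stays within three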;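 further: channel opened by potassium depolarization with thallium stimulus after 20 min compound exposure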
KCNQ1 act: human KCNQ1 channel potentiation or activation. P51787. CHO-K1 KCNQ1, thallium flux FluxOR fluorescence; stronger effect = higher value. B-score at 10 µM. 0.35% of 310,000 active. AID 2648;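 active means fluorescence ratio B-score, a plate-corrected score, at least three library SD, with initial intensity B-score within 5 SD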
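System: CHO-K1 cells stably expressing KCNQ1 / Medium: assay buffer for compound exposure, DMSO matched across wells / Reagent: thallium- and potassium-containing depolarizing buffer / Compound: one concentration, matched DMSO / Incubation: 20 min compound pretreatment at room temperature / Measured by: kinetic FluxOR fluorescence, 10 s baseline plus 110 s post-stimulus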
A number is an active result; 0 = inactive; - = no result given.

SMILES | Kir21 block | hERG rescue | KCNK3 block | KCNK9 inh | KCNQ1 inh | KCNQ1 act
Nc1c(S(=O)(=O)c2ccccc2)c2nc3ccccc3nc2n1Cc1ccco1 | 0 | 0 | 0 | 0 | 0 | 0
Cn1c(=O)c(/C=C/c2ccc(F)cc2)nc2ccccc21 | 0 | 0 | 0 | 0 | 0 | 0
CCOC(=O)C1C(=O)C=C(c2ccc([N+](=O)[O-])cc2)CC1c1ccccc1 (stereo not drawn) | 0 | 0 | 0 | 0 | 6 | 0
Cc1cc(Cl)c(S(=O)(=O)N2CCN(c3ccc(F)cc3)CC2)cc1OCC(N)=O | 0 | 6.0 | 0 | 0 | 0 | 0
CC(C)CC(=O)N1CCN(C(=O)c2ccc(F)cc2)CC1 | 0 | 0 | 0 | 0 | 0 | 0
CCCCn1c(N)c(N(Cc2ccccc2OC)C(=O)COc2ccc(F)cc2Cl)c(=O)[nH]c1=O | 0 | 0 | 0 | 0 | 0 | 0
O=C1CC(=C(c2ccccc2)c2ccccc2)C(=O)N1CCCCN1CCN(c2cccc(Cl)c2)CC1 | 0 | 0 | 0 | 0 | 0 | 0
O=C(NCc1ccccc1)c1onc(CSc2ccc(Cl)cc2)c1C(=O)NCc1ccccc1 | 0 | 0 | 0 | 0 | 0 | 0
Cc1ccc(S(=O)(=O)N(C)C)cc1NC(=O)COC(=O)/C(=C/c1ccc(F)cc1)c1cccs1 | 0 | 0 | 0 | -7.33 | 0 | 0
COc1cc([N+](=O)[O-])cc(/C=C2/SC(=S)N(Cc3ccccc3)C2=O)c1O | 0 | 0 | 0 | 0 | 9 | 0
Cc1cc(C(=O)CCC(=O)NCC(=O)Nc2c(C)cccc2C)c(C)s1 | - | - | 0 | - | - | -
O=C(N/C(=C/c1ccc2c(c1)OCO2)C(=O)N1CCOCC1)c1cccs1 | 0 | 8.2 | 0 | 0 | 0 | 0
CCOc1cccc2cc(-c3cn4cc(C)ccc4n3)c(=O)oc12 | 0 | 10 | 0 | 0 | 0 | 0
CC(C)NC(=S)NC(c1ccccc1)(c1ccccc1)c1ccccc1 | 0 | 0 | 0 | 0 | 10 | 0
Cc1cccc(NCc2ccccc2OCc2ccccc2F)c1 | 0 | 0 | 0 | -7.46 | 9 | 0
COC(=O)c1cccc(C23CC4(C2)[C@H](CN(Cc2ccc(C(F)(F)F)cc2)[C@@H]4c2ccccc2)C3c2ccc(C(F)(F)F)cc2)c1 (stereo partly drawn) | 0 | 0 | - | 0 | 0 | 0
O=C(COc1ccccc1)N=C1SC2CS(=O)(=O)CC2N1c1cccc(F)c1 (stereo not drawn) | 0 | 0 | 0 | 0 | 0 | 0
CCOC(=O)C1=NN(c2ccc(F)cc2)C2=NC(C)=C(C(=O)OC)C(c3cccs3)N12 (stereo not drawn) | 0 | 0 | 0 | -6.9 | 0 | 0
CCCCNC(=O)c1sc(=S)n2c1[nH]c(=O)c1ccc(C(=O)NCCc3ccc(OC)c(OC)c3)cc12 | 0 | 0 | -10 | 0 | 0 | 0
CCOC(=O)c1c(NC(=O)COC(=O)c2nccnc2N)sc2c1CCC2 | - | - | -11 | - | - | -
O=C(Cc1ccc(S(=O)(=O)N2CCOCC2)s1)N(Cc1ccccc1)c1ccccc1 | 0 | 0 | 0 | 0 | 0 | 0
COc1ccc(C(=O)CC(=O)C(=O)Nc2ccc(Cl)cc2)cc1 | 0 | 13 | 0 | 0 | 0 | 0
O=c1c(/C=C(\O)c2ccc(F)cc2)nc2ccccc2n1-c1ccccc1 | 0 | 0 | 0 | 0 | 6 | 0
O=C(c1sc2ccccc2c1Cl)N1CCN(c2ncccn2)CC1 | 0 | 0 | 0 | 0 | 0 | 0
CCC(=O)NCCCCCCNC(=O)CC | 0 | 6.9 | 0 | 0 | 0 | 0
SMILES | Kir21 block | hERG rescue | KCNK3 block | KCNK9 inh | KCNQ1 inh | KCNQ1 act
Oc1ccccc1-c1nc(NC2CCCC2)c2ccccc2n1 | 0 | 0 | 0 | 0 | 0 | 0
Cn1c(=O)nc2n(Cc3ccccc3)c3ccccc3cc-2c1=O | 0 | 0 | 0 | 0 | 0 | 8
O=C(/C(=N/N=C/c1ccc(O)c(O)c1)c1ccccc1)c1ccccc1 | -4.78 | 0 | 0 | 0 | 0 | 0
CC(c1ccccc1)n1c(N2CCNCC2)nc2c1c(=O)[nH]c(=O)n2C (stereo not drawn) | 0 | 0 | 0 | 0 | 0 | 0
COc1ccc(OCCSc2ncc(CO)n2C)cc1 | 0 | 0 | 0 | 0 | 0 | 0
CCOc1cc(/C=C/C(=O)OCC(=O)NC2CCS(=O)(=O)C2)ccc1OCc1ccccc1 (stereo not drawn) | 0 | 0 | 0 | 0 | 0 | 0
C[C@H](NC(N)=O)C(=O)Nc1ccc(N2CCOCC2)c(S(=O)(=O)Nc2ccc(Cl)cc2)c1 | - | - | 0 | - | - | -
COc1ccc(C(=O)Nc2ccc(Cl)cc2C(=O)NCc2ccco2)cc1 | 0 | 0 | 0 | 0 | 0 | 0
O=C(Cc1cccc2ccccc12)Nc1ccc(Br)cc1C(=O)O | 0 | 0 | 0 | 0 | 10 | 0
COc1ccc(C2c3ccc4ccccc4c3Oc3ncn(CCN(C)C)c(=N)c32)cc1 (stereo not drawn) | -4.28 | 0 | 0 | 0 | 0 | 0
O=C1/C(=C\c2ccccc2)SC(=S)N1CCC(=O)N1CCCCC1CCO (stereo not drawn) | 0 | 0 | 0 | 0 | 0 | 0
CCOc1cc(C)c(Cl)cc1S(=O)(=O)NC1CC(C)(C)NC(C)(C)C1 | 0 | 0 | 0 | 0 | 0 | 0
COc1cc2c(cc1OC)CN(C(=O)c1ccc(Cl)c(S(=O)(=O)N3CCCC3)c1)CC2 | - | - | -8.7 | - | - | -
Cc1ccc(C(=O)Cc2ccccc2)c(O)c1 | - | - | 0 | - | - | -
CCOC(=O)c1c(-c2ccc(C)o2)csc1N | 0 | 0 | 0 | 0 | 0 | 0
CCCCNc1c(-c2cccc(-c3ccc(OC)cc3)c2)nc2cc(C)ccn12 | - | - | -8.7 | - | - | -
O=C1C(Cl)=C(NCCN2CCCCC2)C(=O)c2ccccc21 | 0 | 0 | 0 | 0 | 6 | 0
c1ccc(CCN=C2CCCc3c2[nH]c2ccccc32)cc1 | -12 | 0 | 0 | 0 | 0 | 0
CC(=O)N1Cc2ccccc2C(C)CC12CCCCC2 (stereo not drawn) | -7.35 | 0 | 0 | 0 | 0 | 0
C[C@@]12C(=O)N(c3ccc(Br)cc3)C(=O)N1[C@@H]1c3ccccc3OC[C@@H]1[C@H]2c1ccccc1 | - | - | 0 | - | - | -
Cc1ccc2nc(C3CCN(S(=O)(=O)c4ccc5ccccc5c4)CC3)[nH]c2c1 | 0 | 0 | 0 | 0 | 0 | 8
Cc1ccc(C(=O)O)cc1-n1c(=O)n(Cc2ccccc2)c(=O)c2[nH]cnc21 | 0 | 0 | 0 | 0 | 0 | 0
COc1cc(/C=C/C(=O)O)ccc1OS(=O)(=O)c1c(C)cc(C)cc1C | - | - | 0 | - | - | -
O=C(/C=C/c1ccc(Br)o1)NCc1ccccc1 | 0 | 0 | 0 | -6.78 | 0 | 0
CCOC(=O)c1sc(=NC(=O)c2cccc(C)c2)n(C)c1C | 0 | 5.7 | 0 | 0 | 0 | 0
SMILES | Kir21 block | hERG rescue | KCNK3 block | KCNK9 inh | KCNQ1 inh | KCNQ1 act
COc1ccc(C(CCNC(C)c2ccccc2)c2ccc(F)cc2)cc1 (stereo not drawn) | -7.5 | 0 | 0 | 0 | 0 | 0
CCOC(=O)c1sc2nc(Cc3ccc(Cl)cc3)[nH]c(=S)c2c1C | 0 | 74.9 | 0 | 0 | 0 | 46
CC(Oc1ccc(Cl)cc1Cl)C(=O)NC(=S)N1CCc2ccccc21 (stereo not drawn) | 0 | 28 | 0 | 0 | 0 | 9
CCN(CC)S(=O)(=O)c1ccc(Cl)c(C(=O)Nc2ccc(Cl)cc2[N+](=O)[O-])c1 | 0 | 0 | 0 | -6.62 | 0 | 0
COc1ccc(CN(C)C(=S)Nc2ccc(OC(F)F)cc2)cc1 | 0 | 0 | 0 | 0 | 0 | 0
CC(C)(C)C(=O)Nc1nnc(SCC(=O)NCc2ccco2)s1 | 0 | 0 | 0 | 0 | 0 | 0
